Measurements: ChEMBL document CHEMBL4732082, “Development of novel benzimidazole-derived neddylation inhibitors for suppressing tumor growth invitro and invivo” (Eur J Med Chem, 2021)
pIC50: −log10 of the molar value.

How the values were obtained:
[1] = Toxicity in nude mouse assessed as effect on body weight at 30 mg/kg, qd after 24 days; format: organism-based; conditions: in vivo, 576 h, time 24 day
Method in brief: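 Female nude mice were inoculated subcutaneously with 2×10^6 A549 cells in 0.1 mL PBS. At tumor volume 70–100 mm³, mice were randomized into 5 groups of 6. Dosing was ip or oral gavage, once daily on a 5-days-on/2-days-off schedule, with 10% 2-hydroxypropyl-β-cyclodextrin/water as vehicle control. Body weight and tumor volume were measured every two days; tumors were weighed at sacrifice. Significance by two-tailed Student's t-test.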

[2] = molecular target: T1, NEDD8-activating enzyme E1 catalytic subunit (Homo sapiens, UniProt Q8TBC4); assay: Inhibition of NAE (unknown origin)-mediated neddylation assessed as suppression of cullin1-Nedd8 adduct formation preincubated for 10 mins followed by ATP addition and measured after 30 mins by immunoblot analysis
T1 sequence (Q8TBC4 whole entry): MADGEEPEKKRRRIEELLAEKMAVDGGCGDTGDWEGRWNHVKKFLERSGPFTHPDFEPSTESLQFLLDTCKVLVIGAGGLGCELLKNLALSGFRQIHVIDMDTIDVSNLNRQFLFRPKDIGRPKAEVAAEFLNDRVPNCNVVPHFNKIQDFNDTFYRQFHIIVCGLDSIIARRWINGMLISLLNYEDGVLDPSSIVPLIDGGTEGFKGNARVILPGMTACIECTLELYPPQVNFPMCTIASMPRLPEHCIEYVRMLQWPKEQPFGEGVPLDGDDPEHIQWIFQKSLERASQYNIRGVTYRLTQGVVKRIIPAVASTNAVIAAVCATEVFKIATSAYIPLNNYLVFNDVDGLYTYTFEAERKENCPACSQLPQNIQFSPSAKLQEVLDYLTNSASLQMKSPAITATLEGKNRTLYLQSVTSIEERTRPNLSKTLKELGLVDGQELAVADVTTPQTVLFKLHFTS

pIC50 [2]: 4.78
SMILES: CCOc1nc2cccc(C(=O)OC(C)OC(=O)OC3CCCCC3)c2n1Cc1ccc(-c2ccccc2-c2nnn[nH]2)cc1 (configuration not stated) [CANDESARTAN CILEXETIL]
Activity [1]: Non-Toxic
